Laboratory results taken from ChEMBL document CHEMBL3526056, “Characterization of in vitro glucuronidation clearance of a range of drugs in human kidney microsomes: comparison with liver and intestinal glucuronidation and impact of albumin” (Drug Metab Dispos, 2012).

Assays:
[1] = Ratio of unbound intrinsic glucuronidation clearance in human intestinal microsomes in presence of 2% bovine serum albumin to unbound intrinsic glucuronidation clearance in human intestinal microsomes in absence of bovine serum albumin; format: ADME, Intestine, Microsome
Method in brief: (§1)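 Ratios of mean scaled unbound CLint,UGT (per g tissue) between tissues, or between with and without BSA. Microsomal depletion assays at 1 μM, or 5 μM for propofol, in pH 7.1 phosphate at 37°C, read by LC-MS/MS. Kidney and liver n = 3, intestine n = 1, each in duplicate.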

Liver microsome [2] = experiment: Fraction metabolized glucuronidation in human liver microsomes in presence of UDP-glucuronosyltransferase and bovine serum albumin; format: ADME
[3] = Ratio of unbound intrinsic glucuronidation clearance in human kidney microsomes in presence of 2% bovine serum albumin to unbound intrinsic glucuronidation clearance in human kidney microsomes in absence of bovine serum albumin; format: ADME, microsome; method in brief: as §1
[4] = Fraction unbound in human kidney microsomes at 5 uM after 30 to 60 mins by LC-MS/MS analysis in presence of 2% bovine serum albumin
[5] = Fraction unbound in human intestinal microsomes at 5 uM after 30 to 60 mins by LC-MS/MS analysis
Liver microsome [6] = experiment: Ratio of unbound intrinsic glucuronidation clearance in human liver microsomes in presence of 2% bovine serum albumin to unbound intrinsic glucuronidation clearance in human liver microsomes in absence of bovine serum albumin; format: ADME; method in brief: as §1
[7] = Fraction unbound in human plasma
[8] = Clearance in iv dosed human; format: ADME, organism-based; details: in vivo
[9] = Fraction unbound in human kidney microsomes at 5 uM after 30 to 60 mins by LC-MS/MS analysis
[10] = Ratio of drug level blood to plasma in human; format: ADME; details: blood and plasma
Liver microsome [11] = experiment: Fraction metabolized glucuronidation in human liver microsomes in presence of UDP-glucuronosyltransferase; format: ADME
[12] = Glucuronidation clearance in human liver microsomes; format: ADME
[13] = Fraction unbound in human liver microsomes at 5 uM after 30 to 60 mins by LC-MS/MS analysis
[14] = Glucuronidation clearance in human liver microsomes in presence of bovine serum albumin; format: ADME

CC(C)c1cccc(C(C)C)c1O [PROPOFOL]
Ratio [1]: 1.6 | Drug metabolism (Liver microsome [2]): 0.53 | Ratio [3]: 1.6 | fraction unbound at 5 µM [4]: 0.25 | fraction unbound at 5 µM [5]: 0.69 | Ratio (Liver microsome [6]): 1.6 | fraction unbound [7]: 0.015 | clearance [8]: 27.7 mL/min/kg | fraction unbound at 5 µM [9]: 0.69 | blood plasma ratio [10]: 0.88 | Drug metabolism (Liver microsome [11]): 0.14 | CLhep predicted [12]: 3.88 mL/min/kg | fraction unbound at 5 µM [13]: 0.69 | CLhep predicted [14]: 14.7 mL/min/kg
